High-throughput results deposited in PubChem by several laboratories.
OX1R antag-1 = blocks the human orexin 1 receptor; O43613; CHO/OX1R cells, Fluo-8 calcium fluorescence, orexin A; inhibition, % at 5 µM; 0.43% of 330,000 active;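 active = inhibition above its plate's threshold, mean inhibition of all tested compounds on the plate plus 3 SD, cut at about 37% in these data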
OX1R antag-2 = blocks the human orexin 1 receptor; O43613; OX1R-expressing cells, FRET antagonist read-out; inhibition, % at 6.6 µM; 1.8% of 330,000 active; in the data active = inhibition mostly above about 38%, no sharp cut-off; inactive = mostly below about 40%
GPR7 antagonist = human neuropeptides B/W receptor 1 antagonism. GPR7-expressing cells, fluorescence antagonist assay. inhibition, % at 4.4 µM. 1.1% of 290,000 active. AID 1861; in the data active = inhibition above about 16%, passing the limit was not always enough;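 also: cells stimulated with the agonist NPW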
Target sequence (P48145 whole entry, looked up): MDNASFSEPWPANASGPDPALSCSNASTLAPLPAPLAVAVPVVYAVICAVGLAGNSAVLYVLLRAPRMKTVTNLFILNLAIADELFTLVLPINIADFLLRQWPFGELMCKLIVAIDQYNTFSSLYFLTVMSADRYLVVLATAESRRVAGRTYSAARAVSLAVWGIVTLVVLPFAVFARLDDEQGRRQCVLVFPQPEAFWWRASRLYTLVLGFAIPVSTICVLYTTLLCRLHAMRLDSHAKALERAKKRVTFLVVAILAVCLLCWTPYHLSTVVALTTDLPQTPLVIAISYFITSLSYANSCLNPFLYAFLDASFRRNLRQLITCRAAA
EP2 antag = EP2 receptor (human) inhibition; C6 glioma cells expressing human EP2, cAMP TR-FRET; cells stimulated with saturating PGE2; inhibition, % at 25 µM; 0.52% of 260,000 active; AID 1422;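 active = percent inhibition above 40 after rounding to a whole number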;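 also: rat C6 glioma host cells with rolipram phosphodiesterase inhibitor present; the protocol text gives 20 µM as final concentration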
Target sequence (P43116 whole entry, looked up): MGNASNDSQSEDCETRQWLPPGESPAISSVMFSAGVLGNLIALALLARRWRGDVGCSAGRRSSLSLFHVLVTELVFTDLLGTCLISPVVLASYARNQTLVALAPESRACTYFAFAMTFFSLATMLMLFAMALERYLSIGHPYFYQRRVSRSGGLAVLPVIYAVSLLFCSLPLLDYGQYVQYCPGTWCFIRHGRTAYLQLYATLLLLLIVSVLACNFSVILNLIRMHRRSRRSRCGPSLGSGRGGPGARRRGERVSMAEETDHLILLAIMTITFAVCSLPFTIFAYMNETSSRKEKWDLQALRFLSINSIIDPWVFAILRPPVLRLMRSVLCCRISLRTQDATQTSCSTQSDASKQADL
EP2 mod = modulates human prostaglandin E2 receptor EP2 signaling; P43116; EP2-expressing cells, cAMP HTRF FRET, PGE2 co-stimulation; induction, % at 25 µM; 0.83% of 260,000 active; AID 940;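 active = compounds whose cAMP rise, as percent of the full-agonist control response, exceeds 60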;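 also: rat C6 glioma line stably carrying human EP2 under a CMV promoter; the protocol text gives 20 µM as final concentration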
CHO parental Ca = signal in parental CHO cells, OX1R antagonist counter-screen; parental CHO-K1, ATP-induced calcium, Fluo-8 fluorescence; inhibition, % at 5.6 µM; 0.63% of 330,000 active; AID 463079;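 active = inhibition above that plate's mean sample inhibition plus 3 SD, cut at about 26% in these data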
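Test system: untransfected parental CHO cell line; also added: ATP stimulus; dosing: 5.6 µM, single dose; signal: calcium-sensitive Fluo-8 fluorescence; measure: percent inhibition of ATP-evoked calcium rise, normalized to controls; benchmarks: low control ATP plus DMSO, high control DMSO only; replication: one well per compound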
GPR7 antag cf = human GPR7 antagonism, confirmation assay; shares compounds with GPR7 antagonist; GPR7-expressing cells, calcium fluorescence antagonist mode; inhibition, % at 4.4 µM; 52% of 2,400 active; AID 1952; in the data active = inhibition above about 24%;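 also: stimulated with the GPR7 agonist NPW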
MCHR1 antag = antagonizes human MCHR1, a GPR7 antagonist counter-screen; shares compounds with GPR7 antagonist; inhibition, % at 4.4 µM; MCHR1-expressing cells, fluorescence antagonist assay; 62% of 2,400 active; in the data active = inhibition above about 22%
Numbers stand for hits; n = inactive; x = not tested or not shown. This is a sample that favours compounds with a hit; in the whole collection about 3.7% have one here.

SMILES | OX1R antag-1 | OX1R antag-2 | GPR7 antagonist | EP2 antag | EP2 mod | CHO parental Ca | GPR7 antag cf | MCHR1 antag
COc1ccc(OC)c(NC(=O)c2ccc(Cl)cc2)c1 | n | n | n | n | n | n | x | x
CCCOC(=O)c1ccc(Nc2cc(C)nc3ncnn23)cc1 | n | n | n | n | n | n | x | x
N#Cc1ccccc1CSc1ccc(-c2nc3ccccc3[nH]2)cn1 | n | n | 31 | n | n | n | n | 74
COCCN=C1N[C@@H](c2ccc(Br)cc2)C(C(=O)OC)=C(C)N1Cc1ccccc1 | n | n | 49 | x | x | n | 65 | 41
C(=C\c1ccccc1)/CSc1nnc(-c2ccccc2)n1Cc1ccco1 | n | n | 31.5 | n | n | n | 41.5 | 63.9
CCC(CO)Oc1cc(NC(=O)c2ccccc2N)c2ncn(C(C)C)c2c1 (stereo unspecified) | n | n | x | x | x | n | x | x
CCC(C)NC(=O)C1CCN(C(=O)c2cc(OC)cc(OC)c2)CC1 (stereo unspecified) | x | x | x | n | n | x | x | x
CCS(=O)(=O)c1nc(S(=O)(=O)c2ccc(C)cc2)c(N2CCC(C)CC2)s1 | n | n | 21.7 | x | x | n | n | 49.3
NC(=O)c1ccsc1NC(=O)COC(=O)Cc1cccc2ccccc12 | 75 | n | 28 | n | n | 59 | 54 | 78
Cc1ccc(-c2cc(C(=O)NCCCn3ccnc3)c3ccccc3n2)s1 | n | n | n | n | n | n | x | x
O=C1/C(=C\c2cccc([N+](=O)[O-])c2O)SC(=S)N1Cc1ccccc1 | n | n | n | x | x | n | x | x
Cc1ccc(/C(N)=N/OC(=O)c2cccc(Cn3cc(C(F)(F)F)ccc3=O)c2)cc1 | n | n | 21 | n | n | n | n | 23
CSc1ncccc1C(=O)NNc1cc(Cl)ccc1Cl | n | n | n | x | x | n | x | x
Cc1coc2cc3oc(=O)c(CCC(=O)NCCCN4CCOCC4)c(C)c3cc12 | n | n | 42.6 | x | x | n | n | n
S=C(Nc1ccc(Cl)c(Cl)c1)NC1CCCCC1 | n | 59.4 | 42.6 | n | n | 37.6 | 35.4 | 48.1
COc1cc(OC)cc(C(=O)Nc2ccc(-n3cnnn3)c(C)c2)c1 | n | n | n | x | n | n | x | x
C#CCOCCOCCOCCNc1nc(N2CCN(C(=O)[C@H](Cc3ccc(O)cc3)n3cc([C@@H](N)CC(C)C)nn3)CC2)nc(N2CCN(C(=O)[C@H](Cc3ccc(O)cc3)n3cc([C@@H](N)CC(C)C)nn3)CC2)n1 | n | n | 31 | x | n | n | n | n
COc1ccc(-n2c(C)cc(/C=C3\C(=N)N4N=C(CC(=O)N5CCOCC5)SC4=NC3=O)c2C)cc1 | n | n | 32 | x | x | n | n | n
CCOC(=O)CCSc1nc(C)c2cc(C)c(C)cc2n1 | n | n | n | n | n | n | x | x
Oc1ccc(-c2csc(-c3ccccc3)n2)cc1O | n | n | 27 | n | n | 28 | n | n
O=C(COC(=O)CCNS(=O)(=O)c1ccccc1F)Nc1nnc(-c2ccccc2)o1 | n | n | x | x | x | n | x | x
CN(C)N1C(=O)/C(=C/c2ccco2)SC1=Nc1ccccc1 | n | n | x | x | x | n | x | x
CC1CN(C(=O)CCC(=O)NCc2ccc(F)cc2)c2ccccc2S1 (stereo unspecified) | n | n | 28.0 | x | x | n | n | n
O=C(CCN1C(=O)COc2ccccc21)NCc1cccnc1 | n | n | 28 | n | n | n | n | n
Cc1cc(C)nc(/N=C(\N)Nc2ccc(S(N)(=O)=O)cc2)n1 | n | n | n | n | n | n | x | x
SMILES | OX1R antag-1 | OX1R antag-2 | GPR7 antagonist | EP2 antag | EP2 mod | CHO parental Ca | GPR7 antag cf | MCHR1 antag
CC(=O)Nc1ccc(-c2csc(NC(=O)c3ccc(C)o3)n2)cc1 | n | n | n | n | n | n | x | x
Cc1nn(-c2ccccc2)c(N)c1Sc1ccc([N+](=O)[O-])cc1 | n | n | 22.9 | n | n | n | 33.0 | 54.7
NC(=O)c1ccsc1NC(=O)COC(=O)Cc1c[nH]c2ccccc12 | n | n | x | x | x | n | x | x
O=C(NCc1cccnc1)c1ccc([N+](=O)[O-])o1 | n | n | n | n | n | n | x | x
CC(C)CCC1(CCNC(C)c2cccs2)CCOC(C)(C)C1 (stereo unspecified) | n | n | 23 | n | n | n | n | n
COc1ccc(-c2cc(C(=O)N(C)Cc3ccccc3)no2)cc1OC | n | n | 31 | n | n | n | n | n
COc1cccc(CC(=O)Nc2nc(-c3cccnc3)cs2)c1 | n | n | n | n | n | n | x | x
COCCCNC(=S)N1CCC(NC(=O)Nc2ccc(C)cc2)CC1 | n | n | 21.4 | n | n | n | n | n
Clc1ccc(OCCCNCc2ccccc2)c(Br)c1 | n | n | 26 | n | n | n | 40 | 54
COc1ccc(Cl)cc1C(=O)NCCN(C)C | n | n | n | n | n | n | x | x
O=C(Cc1nc2ccccc2s1)c1ccc(O)cc1O | n | n | 25.3 | n | n | n | n | n
COCCNC(=O)c1ccc(CSc2nc3ccccc3s2)cc1 | n | n | 31 | x | x | n | n | 28
COc1ccc(C)c2sc(N(CCN(C)C)C(=O)/C=C/c3cccs3)nc12 | n | n | 28.7 | x | x | n | 38.3 | 38.2
CCc1ccc2nc(N3CCN(C(=O)C(C)(C)C)CC3)sc2c1 | n | n | n | x | x | n | x | x
CS(=O)(=O)c1ccc2nc(NC(=O)Nc3ccccc3F)sc2c1 | n | n | 59.2 | x | x | n | 36.1 | n
CN(Cc1ccccc1)C(=O)COC(=O)Cn1cnc2ccccc21 | n | n | n | n | n | n | x | x
CCOc1ccc(-n2c(-c3ccc(Br)cc3)c[n+]3c2CCCCC3)cc1 | n | n | 29 | n | n | n | 39 | 36
CCOc1cc(CNCCc2ccc(S(N)(=O)=O)cc2)ccc1OCc1ccccc1 | n | n | n | n | n | n | x | x
CN(C)C(=O)C(Sc1ccc(S(=O)(=O)N2CCCC2)cn1)c1ccccc1 (stereo unspecified) | n | n | x | x | x | n | x | x
O=P(Cc1cc(Br)cc(Br)c1OCCO)(c1ccccc1)c1ccccc1 | n | n | 33 | n | n | n | 39 | n
CNc1c(NS(=O)(=O)c2ccc(F)cc2)c(=O)oc2ccccc12 | n | n | n | x | x | n | x | x
O=C(Nc1ccc([N+](=O)[O-])cc1)c1ccc(Cn2cc([N+](=O)[O-])cn2)cc1 | n | n | 24 | n | n | n | 66 | 72
COCc1ccc(CN2CCC(C(=O)Nc3cccc(-c4cccc(Cl)c4)c3)CC2)o1 | 74 | n | 27 | x | x | 61 | 41 | 82
FC(F)(F)c1cccc(-c2nc3nc(Cl)c(Cl)nc3[nH]2)c1 | n | 40.0 | 25.1 | n | n | 38.4 | 37.3 | 47.8
COc1ccc(C[C@H]2CN3C(=NC[C@@H]3C(C)C)N2CCNC(=O)CCC2CCCCC2)cc1 | n | n | n | x | n | n | x | x
Cc1ccc(Cc2c(C)nc3c(C(=O)O)cnn3c2C)cc1 | x | x | n | x | x | x | x | x
c1ccc(-c2ccc(CN3CCSCC3)cc2)cc1 | n | n | 24.0 | x | x | n | n | n
